# High-throughput results deposited in PubChem by several laboratories.
# Only some compounds are listed: those with a hit (about 2.5% of all), similar ones and a draw of the others.
# MsrA inh – inhibitors of bovine MsrA; AID 651718; inhibition, % at 15.5 µM; 360,000 tested, 0.75% active; purified bovine MsrA, absorbance read-out;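 note: 0% = vehicle wells with enzyme and 100% = reference inhibitor wells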
# MsrA act – activates bovine MsrA enzyme; purified bovine MsrA, absorbance read-out; activation, % at 10.6 µM; 360,000 tested, 0.3% active; in the data active = activation above about 7.5%;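 note: 0% = vehicle and 100% = reference activator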
# NR2E3 ag-1 – NR2E3 (human) agonism; GST-NR2E3/biotin-RetCOR TR-FRET, 1536-well; inhibition of corepressor binding, % at 4.78 µM; 320,000 tested, 0.12% active;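 active = percent inhibition above the cutoff of mean plus 3 SD of all tested compounds, set per screening campaign, cut at about 20% in these data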;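 note: 0% = DMSO wells and 100% = biotin wells as full block of FRET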
#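 Test system: GST-NR2E3 and biotin-RetCOR proteins | Quantity: 1.35 nM GST-tagged NR2E3 final | Medium: Tris pH 7.5 | Also added: 7 nM biotin-RetCOR | Dosing: Compound at 4.8 µM, single dose | Timing: 5 h at 4 °C | Detection: Time-resolved FRET | Read-out basis: Percent inhibition | Benchmarks: Biotin wells as high control, 0.6% DMSO wells as low control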
# NadD inh – blocks S. aureus nicotinate mononucleotide adenylyltransferase; purified NadD enzyme, colorimetric absorbance read-out; inhibition, % at 20 µM; 360,000 tested, 0.78% active; AID 602399; in the data active = inhibition above about 26%
# NR2E3 ag-2 – agonists of human NR2E3 nuclear receptor. CHO-S Gal4-NCOR/VP16-NR2E3 two-hybrid, luciferase. inhibition of corepressor binding, % at 3.98 µM. 360,000 tested, 0.35% active. AID 602229;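 active = inhibition above the mean of all tested compounds plus 3 SD, cut at about 70% in these data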;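 note: 0% = DMSO with NR2E3 transfected cells and 100% = cells lacking NR2E3 construct; higher means lower luciferase signal from less NR2E3 corepressor binding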
# GalR3 antagonist – human GalR3 antagonism | HEK293 GalR3-CNG cAMP membrane potential fluorescence; galR3 body fused to GalR1 C-terminus | AID 651719 | inhibition, % at 3 µM | O60755 | 360,000 tested, 0.44% active;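 active = inhibition above the screen-wide average plus 3 SD, cut at about 13% in these data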;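 note: forskolin and galanin both at EC90 stimulate the cells; cAMP rise reported by CNG channel membrane potential dye signal; 0% = forskolin plus galanin with DMSO and 100% = forskolin alone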
# Target sequence (O60755 1-299 limits assumed): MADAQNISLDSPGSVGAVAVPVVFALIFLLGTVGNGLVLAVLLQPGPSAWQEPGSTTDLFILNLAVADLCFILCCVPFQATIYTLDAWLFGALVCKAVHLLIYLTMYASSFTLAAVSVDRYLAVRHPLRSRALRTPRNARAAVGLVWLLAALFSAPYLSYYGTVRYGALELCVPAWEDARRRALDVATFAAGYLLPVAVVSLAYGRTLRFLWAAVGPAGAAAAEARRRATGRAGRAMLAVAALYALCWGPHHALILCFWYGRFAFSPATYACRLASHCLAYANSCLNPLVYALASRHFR
# MsrA conf – confirmation of bovine MsrA inhibitors | 2,300 tested, 41% active | purified bovine MsrA, absorbance read-out | inhibition, % at 15.5 µM | shares compounds with MsrA inh;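 note: coupled to thioredoxin reductase with NADPH and selenocystamine and DMSO as substrate; 0% = vehicle only and 100% = full effect of reference inhibitor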
# Numbers without * were called inactive; x = no result shown. Cut-off read from the data, not from the text of the source, unless noted: active = inhibition above about 4.5%; inactive = the rest.
SMILES,MsrA inh,MsrA act,NR2E3 ag-1,NadD inh,NR2E3 ag-2,GalR3 antagonist,MsrA conf
COc1cc(OC)c(OC)cc1/C=N/NC(=S)NCC1CCCO1 (stereo not given),5.9*,-1,-4,9,-7,-3,4.9*
CCCCSc1nc2sc3c(c2c(=O)n1-c1ccccc1)CCN(C)C3,5.4*,-4,-3,5,-1,-11,2
Fc1cccc(/C=N/Nc2ncnc3nc[nH]c23)c1,5.2*,-4,4,4,-53,0,4
CN(CCOC(=O)/C=C/c1ccccc1)C(C)(C)C,1,-2,4,-1,2,4,x
O=C(N/N=C\c1cc([N+](=O)[O-])ccc1N1CCCC1)c1ccccn1,-1,-7,4,6,-35,4,x
O=C(NCCNC(=O)c1ccc(F)cc1)c1ccc(F)cc1,0,-5,0,-6,-17,-4,x
CC(=O)Nc1ccc(C(=O)Nc2nnc(CCc3ccccc3)s2)cc1,1,-1,1,3,-3,-8,x
Cn1c(=O)c2cc(S(=O)(=O)NC(Cc3ccccc3)C(=O)NCC3CCCO3)ccc2n(C)c1=O (stereo not given),0,-4,-2,0,-13,-7,x
COc1ccc(-c2cc3ccc(OC(C)C(=O)O)cc3oc2=O)cc1 (stereo not given),5.7*,-7,x,2,-59,-9,4
Cn1cc(C(=O)N/N=C/C=C/c2ccccc2)ccc1=O,9.7*,-4,-6,1,-8,-3,5.1*
O=C(Nc1cccc(S(=O)(=O)NC2=NCCCCC2)c1)c1cc(-c2ccncc2)nc2ccccc12,1,-1,1,20,-4,1,x
COc1ccccc1Cc1c(-c2ccc(C)cc2)nc2c3ccccc3ccn12,2,x,x,x,x,-3,x
COC(=O)/C=C1/S/C(=N/NC(=O)c2ccccc2C)NC1=O,6.7*,-2,0,-2,-5,6,3
CCN(c1ccccc1)S(=O)(=O)c1ccc(C(=O)Nc2nnc(COC)o2)cc1,1,0,4,11,20,5,x
Cc1ccc2nc(NC(=O)CCn3cccc3)sc2c1,-2,-4,0,-8,-76,-7,x
O=C(O)CC/C(=N\Nc1ccc(S(=O)(=O)N2CCOCC2)cc1[N+](=O)[O-])c1cccs1,4.9*,-12,-3,3,-31,-5,4.7*
NS(=O)(=O)c1cc(C(=O)OCC(=O)Nc2ccccc2[N+](=O)[O-])ccc1Cl,12*,-5,-1,-4,-11,-4,6.0*
COc1cc2c(cc1OC)C(=S)NC1(CCCC1)C2,6.1*,-17,4,-2,-6,-2,2
Cc1ccc(C=Nc2ccccc2C(N)=O)o1,0,-2,-1,0,14,11,x
O=Cc1cn(-c2ccccc2)nc1-c1ccc(F)cc1,12*,-2,1,-4,-24,-12,8.3*
O=C1c2cccc(Cl)c2C(=O)c2c1cccc2N1CCCC1,9.4*,-4,-2,0,-23,-1,1
O=C(COC(=O)c1cc([N+](=O)[O-])ccc1N1CCOCC1)Nc1ccc(Cl)cc1,2,-5,2,-11,-25,-2,x
COc1ccc(C2=NS(=O)(=O)N(C)C(C(=O)NC3CCCCC3)=C2)cc1,3,-10,7,-6,17,x,x
CCc1ccc(S(=O)(=O)/N=C2\C=C(Nc3ccc(C(=O)O)cc3)C(=O)c3ccccc32)cc1,64*,-7,1,-1,19,-12,69*
CCOc1cccc(-c2nn(-c3ccccc3)cc2/C=C(/C#N)C(=O)NCCCn2ccnc2)c1,1,-3,1,21,18,-2,x
SMILES,MsrA inh,MsrA act,NR2E3 ag-1,NadD inh,NR2E3 ag-2,GalR3 antagonist,MsrA conf
Cc1ccc(S(=O)(=O)N/N=C/c2cc(Br)ccc2O)cc1,4.9*,-7,0,-6,-2,2,0
COc1ccc(C2=NS(=O)(=O)N(C)C(C(=O)NC3CCCC3)=C2)cc1,6.1*,-2,2,3,15,x,2
CC(=O)c1ccc(OCc2ccc(Oc3c(Cl)cccc3[N+](=O)[O-])cc2)cc1,1,-7,3,-3,-27,-4,x
CCOc1ccc(CNC(=S)N/N=C/c2ccncc2)cc1,1,-14,2,3,10,-4,x
COC(=O)c1ccccc1NC(=S)NC(=O)C1CC1,12*,-2,-6,-3,1,-4,11*
CCCC1=Nc2cc(C(=O)NCCCN3CCN(C)CC3)ccc2Sc2ccccc21,-1,1,0,-14,-2,-3,x
CCCn1c(C)cc(/C=C(\C#N)C(=O)OCC(=O)Nc2cccc(S(N)(=O)=O)c2)c1C,2,-4,4,17,-21,-4,x
N#CC(/C(=N/S(=O)(=O)c1cccs1)c1ccccc1)c1nc2ccccc2[nH]1 (stereo not given),5.0*,-3,0,-1,-6,6,5.8*
Cc1c(=O)n(OCc2ccccn2)c2ccccc2[n+]1[O-],4.9*,-3,-2,3,2,-5,1
N#Cc1cn(-c2ccccc2)nc1C(=O)c1ccccc1,0,-2,1,-7,-36,-5,x
O=C(COC(=O)c1cc(S(=O)(=O)NCc2ccccc2)ccc1O)c1cc2ccccc2o1,4.8*,-3,2,22,-11,-8,3
Cc1cccc(NC(=O)c2ccc(C(=O)c3ccccc3)cc2)n1,0,-3,-3,1,11,-3,x
O=c1[nH]ncc(N/N=C/c2ccccc2)c1Cl,7.2*,-16,-6,-1,18,-6,6.8*
CCCn1c(O)c(N=NC(=O)c2ccco2)c2ccccc21,4.7*,-1,-4,19,-18,-4,5.3*
O=C(O)c1cccc(NS(=O)(=O)c2ccc3c(c2)C(=O)c2ccccc2C3=O)c1,33*,-2,2,-4,7,-1,25*
O=c1c2ccccc2n2c(=S)[nH]nc2n1-c1ccccc1,0,3,0,0,-11,-7,x
CC(/C=C/C=C/c1ccccc1)=N\NC(=O)c1cccnc1,7.6*,-7,5,-6,-2,0,4.5*
O=C(NN=C1CCC(c2ccccc2)CC1)c1cc2c(s1)CCCC2 (stereo not given),-1,-1,-3,-3,-37,0,x
O=S(=O)(c1ccc(Cl)cc1)N1CCC(O)(CN2CCN(Cc3ccccc3)CC2)CC1,0,-3,4,-5,10,0,x
CCOC(=O)c1nnsc1-c1ccc(-c2snnc2C(=O)OCC)cc1,0,-1,-4,-3,-16,-9,x
Cc1ccccc1C1=NC(C(F)(F)F)(C(F)(F)F)c2c(n(C)c(=O)n(C)c2=O)N1,5.4*,-6,1,-2,-7,3,3
O=C(Nc1ccc2c(c1)OCCO2)C(C1CC1)N1CCN(C/C=C/c2ccccc2)CC1 (stereo not given),-1,-2,x,-5,-2,-1,x
CSCCC(NC(=O)c1ccc(C(C)(C)C)cc1)C(=O)OCC(=O)N1CCCC1=O (stereo not given),0,1,1,-2,-26,-2,x
